Tests used:
Type in all cases: functional
[1] = tested on: SNB-19; test: Cytotoxicity against human SNB19 cells assessed as cell growth at 10 uM after 48 hrs by SRB assay; details: SNB-19, 48 h, read-out: Activity
Summary of the method: (§1)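 NCI-60 single-dose screen. Cell lines grown in RPMI 1640 with 5% FBS and 2 mM L-glutamine, plated at 5000–40,000 cells/well according to doubling time, then preincubated 24 h at 37 °C in 5% CO2. Compounds dissolved in DMSO, tested at 10^-5 M for 48 h. Adherent cells fixed with cold TCA (10% final) and stained with 0.4% SRB in 1% acetic acid. Growth expressed as percent of untreated control.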

[2] = tested on: SF-295; test: Cytotoxicity against human SF295 cells assessed as cell growth at 10 uM after 48 hrs by SRB assay; details: SF-295, 48 h, read-out: Activity; summary of the method: as §1
[3] = tested on: HT-29; test: Cytotoxicity against human HT-29 cells assessed as cell growth at 10 uM after 48 hrs by SRB assay; details: HT-29, 48 h, read-out: Activity; summary of the method: as §1
[4] = tested on: HCT-15; test: Cytotoxicity against human HCT15 cells assessed as cell growth at 10 uM after 48 hrs by SRB assay; details: HCT-15, 48 h, read-out: Activity; summary of the method: as §1
[5] = tested on: COLO 205; test: Cytotoxicity against human COLO205 cells assessed as cell growth at 10 uM after 48 hrs by SRB assay; details: COLO 205, 48 h, read-out: Activity; summary of the method: as §1
[6] = tested on: NCI-H460; test: Cytotoxicity against human NCI-H460 cells assessed as cell growth at 10 uM after 48 hrs by SRB assay; details: NCI-H460, 48 h, read-out: Activity; summary of the method: as §1
[7] = tested on: NCI-H322M; test: Cytotoxicity against human NCI-H322M cells assessed as cell growth at 10 uM after 48 hrs by SRB assay; details: read-out: Activity; summary of the method: as §1
[8] = tested on: NCI-H23; test: Cytotoxicity against human NCI-H23 cells assessed as cell growth at 10 uM after 48 hrs by SRB assay; details: NCI-H23, 48 h, read-out: Activity; summary of the method: as §1
[9] = tested on: HOP-62; test: Cytotoxicity against human HOP62 cells assessed as cell growth at 10 uM after 48 hrs by SRB assay; details: HOP-62, 48 h, read-out: Activity; summary of the method: as §1
[10] = tested on: A549; test: Cytotoxicity against human A549 cells assessed as cell growth at 10 uM after 48 hrs by SRB assay; details: A549, 48 h, read-out: Activity; summary of the method: as §1
[11] = tested on: MOLT-4; test: Cytotoxicity against human MOLT4 cells assessed as cell growth at 10 uM after 48 hrs by SRB assay; details: MOLT-4, 48 h, read-out: Activity; summary of the method: as §1
[12] = tested on: T47D; test: Cytotoxicity against human T47D cells assessed as cell growth at 10 uM after 48 hrs by SRB assay; details: read-out: Activity
Summary of the method: (§2)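 NCI-60 single-dose screen at 10^-5 M. Adherent lines are grown in RPMI 1640 with 5% FBS and 2 mM L-glutamine, seeded at 5000–40,000 cells/well by doubling time, and preincubated 24 h at 37 °C in 5% CO2. Drug is added from DMSO stock diluted in medium, then 48 h. Cells are fixed in cold TCA (final 10%) for 60 min and stained with 0.4% SRB in 1% acetic acid. Growth is expressed as % of untreated control using time-zero plates.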

[13] = tested on: BT-549; test: Cytotoxicity against human BT549 cells assessed as cell growth at 10 uM after 48 hrs by SRB assay; details: BT-549, 48 h, read-out: Activity; summary of the method: as §1
[14] = Cytotoxicity against human Hs578T cells assessed as cell growth at 10 uM after 48 hrs by SRB assay; details: Hs-578T, read-out: Activity; summary of the method: as §1
[15] = tested on: MDA-MB-231; test: Cytotoxicity against human MDA-MB-231 cells assessed as cell growth at 10 uM after 48 hrs by SRB assay; details: MDA-MB-231, 48 h, read-out: Activity; summary of the method: as §1
[16] = tested on: TK-10; test: Cytotoxicity against human TK10 cells assessed as cell growth at 10 uM after 48 hrs by SRB assay; details: TK-10, 48 h, read-out: Activity; summary of the method: as §2
[17] = tested on: RXF 393; test: Cytotoxicity against human RXF393 cells assessed as cell growth at 10 uM after 48 hrs by SRB assay; details: RXF 393, 48 h, read-out: Activity; summary of the method: as §1
[18] = tested on: 786-0; test: Cytotoxicity against human 786-0 cells assessed as cell growth at 10 uM after 48 hrs by SRB assay; details: 786-0, 48 h, read-out: Activity; summary of the method: as §1
[19] = tested on: SK-OV-3; test: Cytotoxicity against human SKOV3 cells assessed as cell growth at 10 uM after 48 hrs by SRB assay; details: SK-OV-3, 48 h, read-out: Activity; summary of the method: as §1
[20] = Cytotoxicity against human NCI-ADR-RES cells assessed as cell growth at 10 uM after 48 hrs by SRB assay; details: read-out: Activity; summary of the method: as §1
[21] = tested on: OVCAR-8; test: Cytotoxicity against human OVCAR8 cells assessed as cell growth at 10 uM after 48 hrs by SRB assay; details: OVCAR-8, 48 h, read-out: Activity; summary of the method: as §1
[22] = Cytotoxicity against human OVCAR5 cells assessed as cell growth at 10 uM after 48 hrs by SRB assay; details: OVCAR-5, 48 h, read-out: Activity; summary of the method: as §1
[23] = Cytotoxicity against human OVCAR4 cells assessed as cell growth at 10 uM after 48 hrs by SRB assay; details: OVCAR-4, 48 h, read-out: Activity; summary of the method: as §1
[24] = tested on: OVCAR-3; test: Cytotoxicity against human OVCAR3 cells assessed as cell growth at 10 uM after 48 hrs by SRB assay; details: OVCAR-3, 48 h, read-out: Activity; summary of the method: as §1
[25] = tested on: SK-MEL-28; test: Cytotoxicity against human SK-MEL-28 cells assessed as cell growth at 10 uM after 48 hrs by SRB assay; details: SK-MEL-28, 48 h, read-out: Activity; summary of the method: as §1
[26] = tested on: SK-MEL-2; test: Cytotoxicity against human SK-MEL-2 cells assessed as cell growth at 10 uM after 48 hrs by SRB assay; details: SK-MEL-2, 48 h, read-out: Activity; summary of the method: as §1
[27] = tested on: MDA-MB-435; test: Cytotoxicity against human MDA-MB-435 cells assessed as cell growth at 10 uM after 48 hrs by SRB assay; details: MDA-MB-435, 48 h, read-out: Activity; summary of the method: as §1
[28] = tested on: Malme-3M; test: Cytotoxicity against human MALME-3M cells assessed as cell growth at 10 uM after 48 hrs by SRB assay; details: read-out: Activity; summary of the method: as §1
[29] = tested on: LOX IMVI; test: Cytotoxicity against human LOXIMVI cells assessed as cell growth at 10 uM after 48 hrs by SRB assay; details: read-out: Activity; summary of the method: as §1
[30] = tested on: SNB-75; test: Cytotoxicity against human SNB75 cells assessed as cell growth at 10 uM after 48 hrs by SRB assay; details: SNB-75, 48 h, read-out: Activity; summary of the method: as §1

SMILES	growth at 10 µM [1]	growth at 10 µM [3]	growth at 10 µM [4]	growth at 10 µM [5]	growth at 10 µM [6]	growth at 10 µM [7]	growth at 10 µM [8]	growth at 10 µM [9]	growth at 10 µM [10]	growth at 10 µM [11]	growth at 10 µM [12]	growth at 10 µM [13]	growth at 10 µM [14]	growth at 10 µM [15]	growth at 10 µM [16]	growth at 10 µM [17]	growth at 10 µM [18]	growth at 10 µM [19]	growth at 10 µM [20]	growth at 10 µM [21]	also measured
Cc1cc(C)n(-c2cn3c(-c4ccccc4)csc3n2)n1	96.5%	97.6%	95%	106%	104%	91.1%	95.4%	91.4%	99%	93.9%	87.2%	95.3%	106%	86.3%	124%	93.4%	98%	89.9%	95.5%	95.9%	growth at 10 µM [2]: 77.5%; growth at 10 µM [22]: 95.4%; growth at 10 µM [23]: 93%; growth at 10 µM [24]: 101%; growth at 10 µM [25]: 102%; growth at 10 µM [26]: 97.6%; growth at 10 µM [27]: 96.9%; growth at 10 µM [28]: 94.1%; growth at 10 µM [29]: 91.9%; growth at 10 µM [30]: 64.1%
Cc1cc(C)n(-c2cn3c(-c4ccc(Cl)cc4)csc3n2)n1	92.8%	87%	95.5%	100%	101%	91%	91%	97.1%	85.8%	81.3%	80.7%	113%	94.3%	86.4%	128%	93.5%	102%	93.4%	100%	91.5%	growth at 10 µM [2]: 82.5%; growth at 10 µM [22]: 109%; growth at 10 µM [23]: 81.9%; growth at 10 µM [24]: 107%; growth at 10 µM [25]: 97.9%; growth at 10 µM [26]: 113%; growth at 10 µM [27]: 94.5%; growth at 10 µM [28]: 93.1%; growth at 10 µM [29]: 91.9%; growth at 10 µM [30]: 69.2%
Cc1ccc(-c2csc3nc(-n4nc(C)cc4C)cn23)cc1	100%	104%	101%	106%	102%	96.4%	93.3%	104%	98.6%	98.4%	98.2%	125%	97%	88.8%	141%	105%	105%	101%	98.5%	96%	growth at 10 µM [2]: 88.5%; growth at 10 µM [22]: 113%; growth at 10 µM [23]: 97.8%; growth at 10 µM [24]: 115%; growth at 10 µM [25]: 94.8%; growth at 10 µM [26]: 125%; growth at 10 µM [27]: 94.6%; growth at 10 µM [28]: 114%; growth at 10 µM [29]: 92.8%; growth at 10 µM [30]: 85.9%
CC1=NN(c2cn3c(-c4ccc(C)cc4)csc3n2)C(=O)C1	100%	118%	103%	106%	105%	105%	95.5%	99.2%	98.3%	78.9%	80.6%	111%	109%	79%	135%	95.9%	101%	95.5%	99.3%	102%	growth at 10 µM [22]: 124%; growth at 10 µM [23]: 99.9%; growth at 10 µM [24]: 110%; growth at 10 µM [25]: 98.5%; growth at 10 µM [26]: 114%; growth at 10 µM [27]: 83.6%; growth at 10 µM [28]: 107%; growth at 10 µM [29]: 93%; growth at 10 µM [30]: 79.1%
CC1=NN(c2cn3c(-c4ccc(Cl)cc4)csc3n2)C(=O)C1	88%	85.7%	88.7%	103%	103%	99.8%	92%	97.5%	79.6%	65.8%	73.7%	101%	101%	96.5%	98.8%	104%	94.1%	100%	100%	94.2%	growth at 10 µM [2]: 85.6%; growth at 10 µM [22]: 106%; growth at 10 µM [23]: 77.2%; growth at 10 µM [24]: 106%; growth at 10 µM [25]: 96.3%; growth at 10 µM [26]: 104%; growth at 10 µM [27]: 87.4%; growth at 10 µM [28]: 102%; growth at 10 µM [29]: 96.8%; growth at 10 µM [30]: 65.3%
O=C1CC(=O)N(c2cn3c(-c4ccccc4)csc3n2)N1	91%	104%	91.2%	100%	104%	98.1%	91.5%	85.9%	92.9%	101%	82.7%	97.6%	101%	85.7%	131%	89.7%	104%	86.8%	94.3%	89.8%	growth at 10 µM [22]: 104%; growth at 10 µM [23]: 81.2%; growth at 10 µM [24]: 99%; growth at 10 µM [25]: 96.4%; growth at 10 µM [26]: 102%; growth at 10 µM [27]: 99.9%; growth at 10 µM [28]: 141%; growth at 10 µM [29]: 86.9%; growth at 10 µM [30]: 63.1%
O=C1CN2C(c3ccccc3)=CSC2=N1	99.7%	109%	95.9%	102%	105%	116%	94.9%	93.6%	98.3%	95.4%	84.4%	112%	103%	96.7%	125%	102%	104%	89.5%	99.6%	97.9%	growth at 10 µM [22]: 113%; growth at 10 µM [23]: 97.7%; growth at 10 µM [24]: 111%; growth at 10 µM [25]: 105%; growth at 10 µM [26]: 114%; growth at 10 µM [27]: 95.1%; growth at 10 µM [28]: 102%; growth at 10 µM [29]: 89.4%; growth at 10 µM [30]: 61%
